Here are results for 47 molecules from ChEMBL document CHEMBL1157439, “Novel benzimidazole derivatives as selective CB2 agonists” (Bioorg Med Chem Lett, 2008).

The target of assay [1] is T1, Cannabinoid receptor 2 (Homo sapiens, UniProt P34972). The assay is described as follows: Displacement of [3H]CP-55940 from human CB2 receptor. (In general: Loss of bound radioactivity is the signal in a displacement assay; it reports binding, not function.)
The target in the next assay is Cannabinoid receptor 1 (Homo sapiens, UniProt P21554). Briefly: Displacement of [3H]CP-55940 from human CB1 receptor.
Assay [2] has as its target T1, Cannabinoid receptor 2. The assay is described as follows: Agonist activity at cloned human CB2 receptor in Sf9 cells assessed as stimulation of [35S]GTPgammaS binding assay. The format is functional. In outline: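 Sf9 membranes carrying cloned human CB2, in 50 mM Hepes, 20 mM NaOH, 100 mM NaCl, 1 mM EDTA, 5 mM MgCl2, 0.1% BSA plus GDP, pH 7.4. 10-point dose–response with [35S]GTPγS (~130,000 dpm/well), 1 h, room temperature. Filtered and washed (Tris/MgCl2/NaCl pH 7.4, 4 °C), then scintillation counted.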
(GTPγS is a poorly hydrolysed GTP analogue; its binding reports G protein activation.)

The target in assay [3] is T1, Cannabinoid receptor 2. Briefly: Agonist activity at cloned human CB2 receptor in Sf9 cells assessed by [35S]GTPgammaS binding assay relative to delta9-THC. The format is functional.

pEC50, pKi: −log10 of the molar value.

Sequence of Cannabinoid receptor 1 (P21554 whole entry): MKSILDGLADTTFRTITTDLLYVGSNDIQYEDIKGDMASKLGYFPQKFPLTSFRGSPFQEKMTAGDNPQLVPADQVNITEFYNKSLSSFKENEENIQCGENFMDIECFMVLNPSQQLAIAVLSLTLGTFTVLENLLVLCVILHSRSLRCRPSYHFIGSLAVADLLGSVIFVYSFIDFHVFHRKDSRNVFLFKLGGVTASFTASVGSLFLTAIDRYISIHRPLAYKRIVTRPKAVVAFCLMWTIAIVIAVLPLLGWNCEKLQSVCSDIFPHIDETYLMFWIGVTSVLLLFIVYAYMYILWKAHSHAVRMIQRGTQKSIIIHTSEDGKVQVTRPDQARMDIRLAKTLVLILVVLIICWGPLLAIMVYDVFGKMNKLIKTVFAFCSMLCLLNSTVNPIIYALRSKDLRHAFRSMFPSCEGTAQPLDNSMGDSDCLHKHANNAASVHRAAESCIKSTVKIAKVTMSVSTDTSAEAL
T1 sequence (P34972 whole entry): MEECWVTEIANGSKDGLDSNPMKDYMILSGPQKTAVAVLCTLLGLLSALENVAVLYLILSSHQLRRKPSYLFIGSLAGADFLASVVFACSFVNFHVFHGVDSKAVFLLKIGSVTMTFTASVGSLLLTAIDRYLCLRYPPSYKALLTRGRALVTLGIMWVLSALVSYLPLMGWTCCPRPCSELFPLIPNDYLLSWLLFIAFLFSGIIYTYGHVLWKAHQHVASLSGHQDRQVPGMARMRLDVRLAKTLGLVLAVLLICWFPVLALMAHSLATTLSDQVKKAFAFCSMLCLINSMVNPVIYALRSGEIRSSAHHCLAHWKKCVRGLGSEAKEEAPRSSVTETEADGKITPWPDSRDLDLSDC

As usually defined, the pKi is −log10 of the Ki, conventionally taken in molar units. With `CCOc1ccc(Cc2nc3cc(N(C)C(C)=O)ccc3n2CC2CC2)cc1`, the pKi is 5.87 on Cannabinoid receptor 2 [1] and < 5.30 at Cannabinoid receptor 1.
Regarding `CCOc1ccc(Cc2nc3cc(NC(C)=O)ccc3n2CC2CC2)cc1`, the pKi at Cannabinoid receptor 2 [1] and at Cannabinoid receptor 1 was < 5.30 throughout.
By pEC50 is commonly meant the EC50 on a negative log10 scale, so that one unit is a factor of ten. In general, Emax refers to the size of the effect at its maximum, as opposed to the concentration needed. With `CCOc1ccc(Cc2nc3cc(C(=O)N(CC)CC)ccc3n2Cc2ccccc2)cc1`, the pKi at Cannabinoid receptor 2 [1] is 7.92; at Cannabinoid receptor 1, 5.32. The pEC50 at Cannabinoid receptor 2 [2] is 8.96. This molecule displayed an Emax on Cannabinoid receptor 2 [3] of 88%.
In the same order, the values of `CCOc1ccc(Cc2nc3cc(C(=O)N(C)C4CCCCC4)ccc3n2CC2CC2)cc1` are 7.96, < 5.30, 8.38 and 60%.
For `CCOc1ccc(C(O)c2nc3cc(C(=O)N(CC)CC)ccc3n2CCC(C)C)cc1` (configuration not stated), the values for the pKi at Cannabinoid receptor 2 [1] and on Cannabinoid receptor 1 were 7.24 and < 5.30, respectively. Besides, the Emax at Cannabinoid receptor 2 [3] was found to be 70%.
For the molecule `CCOc1ccc(Cc2nc3cc(C(=O)N(CC)CC)ccc3n2Cc2ccncc2)cc1`, the pKi was 7.80 on Cannabinoid receptor 2 [1] and < 5.30 on Cannabinoid receptor 1. Further, the pEC50 on Cannabinoid receptor 2 [2] is 8.30. In addition, the Emax on Cannabinoid receptor 2 [3] was found to be 78%.
With `CCOc1ccc(Cc2nc3cc(N(C)C(=O)N4CCCCC4)ccc3n2CC2CC2)cc1`, the pKi is 8.40 at Cannabinoid receptor 2 [1] and 5.46 on Cannabinoid receptor 1. Further, at Cannabinoid receptor 2 [2], the pEC50 was 8.48. The same molecule yielded a maximum response (Emax) on Cannabinoid receptor 2 [3] of 60%.
Taken in the same sequence, the figures for `CCN(CC)C(=O)c1ccc2c(c1)nc(Cc1ccc(OC(F)(F)F)cc1)n2CCC(C)C` were 7.60, < 5.30, 7.96 and 29%.
Taken in the same sequence, the figures for `CCOc1ccc(Cc2nc3cc(N(C)C(=O)CC(C)C)ccc3n2CC2CC2)cc1` were 8.40, < 5.30, 8.57 and 54%.
For `CCCN(C)C(=O)c1ccc2c(c1)nc(Cc1ccc(OCC)cc1)n2CC1CC1`, the pKi at Cannabinoid receptor 2 [1] is 8.12; on Cannabinoid receptor 1, < 5.30. Moreover, on Cannabinoid receptor 2 [2], the pEC50 was 8.49. In addition, the Emax on Cannabinoid receptor 2 [3] is 54%.
On to `CCOc1ccc(Cc2nc3cc(NC)ccc3n2CC2CC2)cc1`, for which the pKi on Cannabinoid receptor 2 [1] was 5.36; on Cannabinoid receptor 1 it was < 5.30.
In the same order, the values of `CCN(CC)C(=O)c1ccc2c(c1)nc(Cc1ccc(O)cc1)n2CCC(C)C` are 6.10 and < 5.30.
Take `CCOc1ccc(Cc2nc3cc(C(=O)N(CC)CC)ccc3n2Cc2ccccn2)cc1`: the pKi was 7.41 at Cannabinoid receptor 2 [1] and < 5.30 at Cannabinoid receptor 1. On Cannabinoid receptor 2 [2], the negative logarithm of the EC50 (pEC50) was 7.60. Moreover, on Cannabinoid receptor 2 [3], the Emax came out at 77%.
Taken in the same sequence, the figures for `CCN(CC)C(=O)c1ccc2c(c1)nc(Cc1ccc(OC)cc1)n2CCC(C)C` were 7.77, < 5.30, 8.14 and 43%.
Consider `CCCN(CCC)C(=O)c1ccc2c(c1)nc(Cc1ccc(OCC)cc1)n2CC1CC1`, for which the pKi at Cannabinoid receptor 2 [1] is 8.55; on Cannabinoid receptor 1, 5.58. Further, the pEC50 on Cannabinoid receptor 2 [2] is 8.70. The Emax on Cannabinoid receptor 2 [3] is 67%.
Take `CCN(CC)C(=O)c1ccc2c(c1)nc(Cc1ccc(OC3CCCCC3)cc1)n2CCC(C)C`: the pKi at Cannabinoid receptor 2 [1] was 6.28; at Cannabinoid receptor 1 it was < 5.30.
In the case of `CCOc1ccc(Cc2nc3cc(C(=O)N(CC)CC)ccc3n2CC2CCOCC2)cc1`, the pKi is 8.41 on Cannabinoid receptor 2 [1] and 5.92 on Cannabinoid receptor 1. On Cannabinoid receptor 2 [2], the pEC50 was 9.00. The molecule also gave a maximum response (Emax) on Cannabinoid receptor 2 [3] of 89%.
In the same order, the values of `CCN(CC)C(=O)c1ccc2c(c1)nc(Cc1ccc(OCC(F)(F)F)cc1)n2CCC(C)C` are 7.24, < 5.30, 7.19 and 68%.
Taken in the same sequence, the figures for `CCOc1ccc(Cc2nc3cc(N(C)C(=O)N(CC)CC)ccc3n2CC2CC2)cc1` were 8.23, < 5.30, 8.70 and 48%.
Taken in the same sequence, the figures for `CCN(CC)C(=O)c1ccc2c(c1)nc(Cc1ccc(OC3CCC3)cc1)n2CCC(C)C` were 7.36, < 5.30, 7.62 and 73%.
For the molecule `CCOc1ccc(Cc2nc3cc(C(=O)N4CCCC4)ccc3n2CC2CC2)cc1`, the pKi on Cannabinoid receptor 2 [1] was 7.85; on Cannabinoid receptor 1, < 5.30. In addition, the pEC50 at Cannabinoid receptor 2 [2] is 8.21. On Cannabinoid receptor 2 [3], this molecule showed a maximum response (Emax) of 51%.
As to `CCOc1ccc(Cc2nc3cc(C(=O)N(CC)CC)ccc3n2CCC(C)C)cc1`, the pKi on Cannabinoid receptor 1 is < 5.30. The molecule also registered an Emax at Cannabinoid receptor 2 [3] of 63%.
On to `CCOc1ccc(Cc2nc3cc(C(=O)N(CC)CC)ccc3n2C[C@@H]2CCCO2)cc1`, for which the pKi at Cannabinoid receptor 2 [1] was 7.82; on Cannabinoid receptor 1, < 5.30. For the same molecule, at Cannabinoid receptor 2 [2], the pEC50 was 8.32. Also, the Emax at Cannabinoid receptor 2 [3] was 76%.
In the case of `CCOc1ccc(Cc2nc3cc(C(=O)N(CC)CC)ccc3n2C[C@H]2CCCO2)cc1`, the pKi at Cannabinoid receptor 2 [1] is 7.64; on Cannabinoid receptor 1, < 5.30. In addition, the pEC50 on Cannabinoid receptor 2 [2] is 8.08. At Cannabinoid receptor 2 [3], this molecule yielded an Emax of 62%.
Taken in the same sequence, the figures for `CCOc1ccc(Cc2nc3cc(C(=O)N(CC)CC)ccc3n2CC2CCC2)cc1` were 8.80, 5.51, 8.89 and 64%.
In the case of `CCOc1ccc(Cc2nc3cc(C(=O)N(CC)CC)ccc3n2CC2CC2)cn1`, on Cannabinoid receptor 1, the pKi is < 5.30.
For `CCOc1ccc(Cc2nc3cc(C(N)=O)ccc3n2CC2CC2)cc1`, the pKi at Cannabinoid receptor 2 [1] and at Cannabinoid receptor 1 was < 5.30 in each case.
On to `CCNC(=O)c1ccc2c(c1)nc(Cc1ccc(OCC)cc1)n2CC1CC1`, for which the pKi at Cannabinoid receptor 2 [1] is 7.20; at Cannabinoid receptor 1 it was < 5.30. Also, at Cannabinoid receptor 2 [2], the pEC50 is 7.28. The molecule also yielded an Emax at Cannabinoid receptor 2 [3] of 53%.
Taken in the same sequence, the figures for `CCOc1ccc(Cc2nc3cc(N(C)C(=O)c4cccs4)ccc3n2CC2CC2)cc1` were 8.30, 5.61, 8.59 and 51%.
In the same order, the values of `CCOc1ccc(Cc2nc3cc(C(=O)N(CC)CC)ccc3n2CC2CCCCC2)cc1` are 8.43, 6.96, 9.28 and 79%.
`CCOc1ccc(Cc2nc3cc(C(=O)N(CC)CC)ccc3n2CC2CC2)nc1`: the results for the negative-log Ki (pKi) at Cannabinoid receptor 2 [1] and at Cannabinoid receptor 1 were 7.57 and < 5.30, respectively. In addition, the negative-log EC50 (pEC50) on Cannabinoid receptor 2 [2] was 7.66. At Cannabinoid receptor 2 [3], the Emax amounted to 63%.
In the same order, the values of `CCOc1ccc(Cc2nc3cc(C(=O)N(CC)CC)ccc3n2Cc2ccco2)cc1` are 7.96, < 5.30, 8.48 and 78%.
Taken in the same sequence, the figures for `CCOc1ccc(Cc2nc3cc(N(C)C(=O)NC(C)C)ccc3n2CC2CC2)cc1` were 8.24, < 5.30, 8.19 and 51%.
Taken in the same sequence, the figures for `CCOc1ccc(Cc2nc3cc(C(=O)N(CC)CC)ccc3n2CC23CC4CC(CC(C4)C2)C3)cc1` were 8.55, 6.39, 8.89 and 81%.
With `CCOc1ccc(C(=O)c2nc3cc(C(=O)N(CC)CC)ccc3n2CCC(C)C)cc1`, the pKi at Cannabinoid receptor 2 [1] is 7.46; at Cannabinoid receptor 1, < 5.30. Moreover, the pEC50 on Cannabinoid receptor 2 [2] is 7.60. At Cannabinoid receptor 2 [3], this molecule gave an Emax of 55%.
Taken in the same sequence, the figures for `CCOc1ccc(Cc2nc3cc(C(=O)N(CC)CC)ccc3n2CC2CCCC2)cc1` were 9.00, 6.31, 9.15 and 79%.
`Cc1c(C(=O)c2cccc3ccccc23)c2cccc3c2n1[C@H](CN1CCOCC1)CO3`: the Emax on Cannabinoid receptor 2 [3] was determined as 64%.
Regarding `CCOc1ccc(Cc2nc3cc(C(=O)N(CC)CC)ccc3n2CC2CC2)cc1`, the negative logarithm of the Ki (pKi) at Cannabinoid receptor 2 [1] is 8.39; at Cannabinoid receptor 1, < 5.30. At Cannabinoid receptor 2 [2], the pEC50 was 8.68. Further, the Emax on Cannabinoid receptor 2 [3] turned out to be 68%.
Take `CCOc1ccc(Cc2nc3cc(C(=O)N(CC(F)(F)F)CC(F)(F)F)ccc3n2CC2CC2)cc1`: on Cannabinoid receptor 1, the negative logarithm of the Ki (pKi) is 5.34. Further, the pEC50 at Cannabinoid receptor 2 [2] is 8.70. At Cannabinoid receptor 2 [3], this molecule returned an Emax of 51%.
In the case of `CCOc1ccc(Cc2nc3cc(C(=O)N4CCCCC4)ccc3n2CC2CC2)cc1`, the figures for the pKi on Cannabinoid receptor 2 [1] and at Cannabinoid receptor 1 were 8.16 and < 5.30, respectively. For the same molecule, the pEC50 at Cannabinoid receptor 2 [2] is 8.52. Moreover, the Emax on Cannabinoid receptor 2 [3] worked out at 45%.
Taken in the same sequence, the figures for `CCOc1ccc(Cc2nc3cc(N(C)C(=O)N(C)C)ccc3n2CC2CC2)cc1` were 7.39, < 5.30, 7.44 and 55%.
In the same order, the values of `CCN(CC)C(=O)c1ccc2c(c1)nc(Cc1ccc(Oc3ccccc3)cc1)n2CCC(C)C` are 8.31, 5.62, 8.49 and 66%.
For the molecule `CCOc1ccc(Cc2nc3cc(C(=O)N(CC)CC)ccc3n2Cc2cc[n+]([O-])cc2)cc1`, the pKi is 6.23 at Cannabinoid receptor 2 [1] and < 5.30 at Cannabinoid receptor 1.
With `CCN(CC)C(=O)c1ccc2c(c1)nc(Cc1ccc(OC(C)C)cc1)n2CCC(C)C`, the pKi on Cannabinoid receptor 2 [1] was 8.35; at Cannabinoid receptor 1, 5.33. Besides, on Cannabinoid receptor 2 [2], the pEC50 is 8.62. The molecule also returned an Emax at Cannabinoid receptor 2 [3] of 79%.
Take `CCN(CC)C(=O)c1ccc2c(c1)nc(Cc1ccc(OCC3CC3)cc1)n2CCC(C)C`: the pKi at Cannabinoid receptor 2 [1] is 7.28; at Cannabinoid receptor 1 it was 5.38. In addition, the pEC50 at Cannabinoid receptor 2 [2] is 7.37. In addition, the maximum response (Emax) at Cannabinoid receptor 2 [3] is 75%.
For `CCOc1ccc(Cc2nc3cc(C(=O)N(CC)CC)ccc3n2CC2CCNCC2)cc1`, the pKi at Cannabinoid receptor 2 [1] was 5.53; on Cannabinoid receptor 1, < 5.30.
Consider `CCN(CC)C(=O)c1ccc2c(c1)nc(Cc1ccc(OC3CCCC3)cc1)n2CCC(C)C`, for which the pKi on Cannabinoid receptor 2 [1] is 7.37; at Cannabinoid receptor 1, < 5.30. Also, the pEC50 on Cannabinoid receptor 2 [2] is 7.74. The same molecule gave a maximal response (Emax) on Cannabinoid receptor 2 [3] of 83%.
